{"source": "paper PMC3448790", "about": "(Biochemistry, 2012)", "molecules": {"B1": {"name": "cytoplasmic domain of band 3 (cdB3), wild type, with COOH-terminal His6-tag (domain or fragment, human)", "chain": "MEELQDDYEDMMEENLEQEEYEDPDIPESQMEEPAAHDTEATATDYHTTSHPGTHKVYVELQELVMDEKNQELRWMEAARWVQLEENLGENGAWGRPHLSHLTFWSLLELRRVFTKGTVLLDLQETSLAGVANQLLDRFIFEDQIRPQDREELLRALLLKHSHAGELEALGGVKPAVLTRSGDPSQPLLPQHSSLETQLFCEQGDGGTEGHSPSGILEKIPPDSEATLVLVGRADFLEQPVLGFVRLQEAAELEAVELPVPIRFLFVLLGPEAPHIDYTQLGRAAATLMSERVFRIDAYMAQSRGELLHSLEGFLDCSLVLPPTDAPSEQALLSLVPVQRELLRRRYQSSPAKPDSSFYKGLDLNGGPDDPLQQTGQLF"}, "B2": {"name": "native cdB3: cytoplasmic domain of band 3 (protein)", "chain": "MEELQDDYEDMMEENLEQEEYEDPDIPESQMEEPAAHDTEATATDYHTTSHPGTHKVYVELQELVMDEKNQELRWMEAARWVQLEENLGENGAWGRPHLSHLTFWSLLELRRVFTKGTVLLDLQETSLAGVANQLLDRFIFEDQIRPQDREELLRALLLKHSHAGELEALGGVKPAVLTRSGDPSQPLLPQHSSLETQLFCEQGDGGTEGHSPSGILEKIPPDSEATLVLVGRADFLEQPVLGFVRLQEAAELEAVELPVPIRFLFVLLGPEAPHIDYTQLGRAAATLMSERVFRIDAYMAQSRGELLHSLEGFLDCSLVLPPTDAPSEQALLSLVPVQRELLRRRYQSSPAKPDSSFYKGLDLNGGPDDPLQQTGQLF", "modifications": "left off: His6, C-terminal, kept"}, "B3": {"name": "mutated ankyrin: D3D4 domain of ankyrin with the four mutations N601D, K611E, E645K, and Q634E (protein)", "chain": "ESGLTPLHVASFMGHLPIVKNLLQRGASPNVSNVKVETPLHMAARAGHTEVAKYLLQNKAKVNAKAKDDQTPLHCAARIGHTNMVKLLLENNANPNLATTAGHTPLHIAAREGHVETVLALLEKEASQACMTKKGFTPLHVAAKYGKVRVAELLLERDAHPNAAGKNGLTPLHVAVHHNNLDIVKLLLPRGGSPHSPAWDGYTPLHIAAEQNQVEVARSLLQYGGSANAESVEGVTPLHLAAQKGHAEMVALLLSKQANGNLGNKSGLTPLHLVAQEGHVPVADVLIKHGVMVDATTRMGYTPLHVASHYGNIKLVKFLLQHQADVNAKTKLGYSPLHQAAQQGHTDIVTLLLKNGASPNEVSSDGTTPLAIAKRLGYISVTDVLKVVTDETSFVLVSDKHRMSFPETVDEILDVSEDEGEELISF", "modifications": "left off: GST, end not stated, kept"}, "B4": {"name": "Wild-type ankyrin: GST fusion construct of the D3D4 domain of ankyrin (protein)", "chain": "ESGLTPLHVASFMGHLPIVKNLLQRGASPNVSNVKVETPLHMAARAGHTEVAKYLLQNKAKVNAKAKDDQTPLHCAARIGHTNMVKLLLENNANPNLATTAGHTPLHIAAREGHVETVLALLEKEASQACMTKKGFTPLHVAAKYGKVRVAELLLERDAHPNAAGKNGLTPLHVAVHHNNLDIVKLLLPRGGSPHSPAWNGYTPLHIAAKQNQVEVARSLLQYGGSANAESVQGVTPLHLAAQEGHAEMVALLLSKQANGNLGNKSGLTPLHLVAQEGHVPVADVLIKHGVMVDATTRMGYTPLHVASHYGNIKLVKFLLQHQADVNAKTKLGYSPLHQAAQQGHTDIVTLLLKNGASPNEVSSDGTTPLAIAKRLGYISVTDVLKVVTDETSFVLVSDKHRMSFPETVDEILDVSEDEGEELISF", "modifications": "left off: GST, end not stated, kept"}, "B5": {"name": "ΔL2 cdb3: mutant cdB3 with a diglycine bridge in place of loop 2 (residues 175–185) (protein)", "chain": "MEELQDDYEDMMEENLEQEEYEDPDIPESQMEEPAAHDTEATATDYHTTSHPGTHKVYVELQELVMDEKNQELRWMEAARWVQLEENLGENGAWGRPHLSHLTFWSLLELRRVFTKGTVLLDLQETSLAGVANQLLDRFIFEDQIRPQDREELLRALLLKHSHAGELEALGGVKGGQPLLPQHSSLETQLFCEQGDGGTEGHSPSGILEKIPPDSEATLVLVGRADFLEQPVLGFVRLQEAAELEAVELPVPIRFLFVLLGPEAPHIDYTQLGRAAATLMSERVFRIDAYMAQSRGELLHSLEGFLDCSLVLPPTDAPSEQALLSLVPVQRELLRRRYQSSPAKPDSSFYKGLDLNGGPDDPLQQTGQLF", "modifications": "left off: His6, C-terminal, kept"}, "B6": {"name": "cdB3 ΔL1 (cdB3 with loop 1, residues 63–73, replaced by a diglycine bridge) (domain or fragment, human)", "chain": "MEELQDDYEDMMEENLEQEEYEDPDIPESQMEEPAAHDTEATATDYHTTSHPGTHKVYVELQGGRWMEAARWVQLEENLGENGAWGRPHLSHLTFWSLLELRRVFTKGTVLLDLQETSLAGVANQLLDRFIFEDQIRPQDREELLRALLLKHSHAGELEALGGVKPAVLTRSGDPSQPLLPQHSSLETQLFCEQGDGGTEGHSPSGILEKIPPDSEATLVLVGRADFLEQPVLGFVRLQEAAELEAVELPVPIRFLFVLLGPEAPHIDYTQLGRAAATLMSERVFRIDAYMAQSRGELLHSLEGFLDCSLVLPPTDAPSEQALLSLVPVQRELLRRRYQSSPAKPDSSFYKGLDLNGGPDDPLQQTGQLF"}, "B7": {"name": "cdB3 ΔL1: mutant cdB3 with loop 1 (residues 63–73) replaced by a diglycine bridge (protein)", "chain": "MEELQDDYEDMMEENLEQEEYEDPDIPESQMEEPAAHDTEATATDYHTTSHPGTHKVYVELQGGRWMEAARWVQLEENLGENGAWGRPHLSHLTFWSLLELRRVFTKGTVLLDLQETSLAGVANQLLDRFIFEDQIRPQDREELLRALLLKHSHAGELEALGGVKPAVLTRSGDPSQPLLPQHSSLETQLFCEQGDGGTEGHSPSGILEKIPPDSEATLVLVGRADFLEQPVLGFVRLQEAAELEAVELPVPIRFLFVLLGPEAPHIDYTQLGRAAATLMSERVFRIDAYMAQSRGELLHSLEGFLDCSLVLPPTDAPSEQALLSLVPVQRELLRRRYQSSPAKPDSSFYKGLDLNGGPDDPLQQTGQLF", "modifications": "left off: His6, C-terminal, kept"}, "B8": {"name": "double loop deleted (ΔL1 + ΔL2) cdB3: combination of loop 1 and loop 2 deletion mutant (protein)", "chain": "MEELQDDYEDMMEENLEQEEYEDPDIPESQMEEPAAHDTEATATDYHTTSHPGTHKVYVELQGGRWMEAARWVQLEENLGENGAWGRPHLSHLTFWSLLELRRVFTKGTVLLDLQETSLAGVANQLLDRFIFEDQIRPQDREELLRALLLKHSHAGELEALGGVKGGQPLLPQHSSLETQLFCEQGDGGTEGHSPSGILEKIPPDSEATLVLVGRADFLEQPVLGFVRLQEAAELEAVELPVPIRFLFVLLGPEAPHIDYTQLGRAAATLMSERVFRIDAYMAQSRGELLHSLEGFLDCSLVLPPTDAPSEQALLSLVPVQRELLRRRYQSSPAKPDSSFYKGLDLNGGPDDPLQQTGQLF", "modifications": "left off: His6, C-terminal, kept"}}, "key": {"[1]": {"molecular_target": "T1, GST-D3D4-ankyrin (GST fusion construct of the D3D4 domain of ankyrin), wild type (human, UniProt P16157 402-827)", "T1 sequence": "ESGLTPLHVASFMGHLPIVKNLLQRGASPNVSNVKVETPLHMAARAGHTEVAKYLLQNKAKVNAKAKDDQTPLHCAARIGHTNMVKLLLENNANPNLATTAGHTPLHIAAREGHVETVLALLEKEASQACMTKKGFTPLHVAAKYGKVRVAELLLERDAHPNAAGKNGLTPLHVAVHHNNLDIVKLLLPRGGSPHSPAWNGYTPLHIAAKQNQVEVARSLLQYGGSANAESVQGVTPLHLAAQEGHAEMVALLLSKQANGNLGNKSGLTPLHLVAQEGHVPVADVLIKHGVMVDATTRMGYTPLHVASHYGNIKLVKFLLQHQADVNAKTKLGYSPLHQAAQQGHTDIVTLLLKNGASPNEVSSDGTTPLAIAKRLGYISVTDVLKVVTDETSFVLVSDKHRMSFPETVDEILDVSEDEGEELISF", "experiment": "pull-down"}, "GST-ankyrin": {"test_system": "GST-ankyrin", "assay_type": "binding, human", "settings": "GST-ankyrin 1 μM on glutathione-beads; cdB3 or mutant 1 μM; anti-cdB3 antibody", "in_short": "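Purified GST-ankyrin was immobilized on glutathione beads and incubated 2 h with His6-tagged wild-type or mutant cdB3 expressed in E. coli. Beads were washed 3x with binding buffer, and captured cdB3 was quantified by dot blot with a locally prepared polyclonal anti-cdB3 antibody.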"}, "GST-D3D4-ankyrin [2]": {"test_system": "GST-D3D4-ankyrin", "assay_type": "binding, human", "settings": "increasing concentrations of GST-D3D4-ankyrin; anti-ankyrin polyclonal antibodies"}, "[3]": {"test_system": "glyceraldehyde-3-phosphate dehydrogenase (GAPDH)", "settings": "2 μg/mL GAPDH, 2 min at room temperature, pH 7.0; 10 mM imidazole acetate; absorbance change at 340 nm"}, "cdB3": {"test_system": "cdB3", "experiment": "Binding of native or mutated GST-D3D4 ankyrin to His-tagged cdB3", "parameters": "species or system human", "settings": "GST activity, n=2", "in_short": "(§1)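 His6-tagged cdB3 (wild type or loop-deletion mutant) and GST-D3D4 ankyrin (wild type or charge-reversal mutant) were expressed in E. coli BL21(DE3)pLysS and purified. cdB3 was incubated at 4°C with increasing GST-ankyrin in pH 8.0 phosphate/KCl/imidazole buffer with 10% sucrose, 1 mg/ml BSA and PMSF. Complexes were captured on Co2+-NTA beads for 2 h, washed 3x and eluted with 250 mM imidazole. Equal cdB3 loading was checked by anti-cdB3 blot, and bound ankyrin was quantified by GST activity.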"}, "GST-D3D4-ankyrin [4]": {"test_system": "GST-D3D4-ankyrin", "experiment": "His-tag pull-down on Co2+-NTA agarose, bound GST-D3D4-ankyrin by GST activity", "assay_type": "binding, human", "settings": "immobilized cdB3 variants, pH 8.0, n=2", "in_short": "as §1"}, "[5]": {"molecular_target": "T1, GST-D3D4-ankyrin (GST fusion construct …)", "experiment": "pull-down", "remark": "listed apart in the source"}, "AUC": {"molecular_target": "the molecule itself", "experiment": "AUC"}}, "note": "Bridges are numbered along the chain shown (N, C = ends). Where no end group is shown, it is not given here."}
{"molecule": "B1", "values": [{"measurement": "Kd", "setting": "[1]", "result": "~0.4", "unit": "µM"}]}
{"molecule": "B2", "values": [{"measurement": "affinity for immobilized GST-ankyrin by dot blot (in words)", "setting": "GST-ankyrin", "result": "strong affinity"}, {"measurement": "GST-ankyrin binding by dot blot (in words)", "setting": "GST-D3D4-ankyrin [2]", "result": "usual prominent binding"}, {"measurement": "inhibition of GAPDH", "setting": "[3]", "result": 90, "unit": "%"}]}
{"molecule": "B3", "values": [{"measurement": "affinity of mutated ankyrin for cdB3 (in words)", "setting": "cdB3; N601D, K611E, Q634E, E645K mutant", "result": "unable to bind cdB3"}]}
{"molecule": "B4", "values": [{"measurement": "Kd", "setting": "cdB3; read-out: apparent dissociation constant of ankyrin for cdB3", "result": "~0.4", "unit": "µM"}]}
{"molecule": "B5", "values": [{"measurement": "affinity for GST-ankyrin (in words)", "setting": "GST-D3D4-ankyrin [4]", "result": "no affinity could be detected"}]}
{"molecule": "CELVMDEKNQELC (disulfide 1-13)", "note": "[cyclized loop 1 peptide (residues 63–73 of cdB3 with a cysteine at each end, disulfide-bonded)]", "values": [{"measurement": "IC50", "setting": "[5]", "result": "~15", "unit": "µM"}]}
{"molecule": "CELVMDEKNQELC", "note": "[linear loop 1 peptide (residues 63–73 of cdB3 with a cysteine at each end, reduced)]", "values": [{"measurement": "IC50", "setting": "[5]", "result": 55, "unit": "µM"}]}
{"molecule": "B6", "values": [{"measurement": "stoichiometry N", "setting": "AUC", "result": 2}]}
{"molecule": "B7", "values": [{"measurement": "affinity for immobilized GST-ankyrin by dot blot (in words)", "setting": "GST-ankyrin", "result": "no affinity for ankyrin"}]}
{"molecule": "B8", "values": [{"measurement": "affinity for GST-ankyrin (in words)", "setting": "GST-D3D4-ankyrin [4]", "result": "no affinity could be detected"}]}
